{
  "source": "ChEMBL document CHEMBL3826914",
  "about": "“Selective photodepletion of malignant T cells in extracorporeal photopheresis with selenorhodamine photosensitizers” (Bioorg Med Chem, 2016)",
  "key": {"[1]": {"tested_on": "HuT78", "assay": "Phototoxicity against human HUT78 cells assessed as reduction in cell viability preincubated for 1 hr in dark before exposure to 1 J/cm2 irradiation after 48 hrs by MTT assay", "format": "functional, cell-based", "how_it_was_run": "(§1)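 HUT-78 cells in RPMI 1640 with 10% FBS, 1% HEPES and 1% penicillin-streptomycin were plated at 7.5×10^4 per well and grown 24 h. Dye was added to final 5×10^-8 to 5×10^-7 M, then 1 h in the dark. Plates were kept dark or irradiated with a 633 ± 2 nm dye laser at ~3.2 mW cm^-2 to 0.5, 1.0 or 2.0 J cm^-2. Medium was replaced, 48 h at 37 °C, then MTT read at 570 nm. Triplicate runs; EC50/LD50 by sigmoidal variable-slope fit.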"}, "[2]": {"assay": "Dark toxicity against human HUT78 cells assessed as reduction in cell viability preincubated for 1 hr in dark after 48 hrs by MTT assay", "format": "cell-based", "settings": "read-out: LD50", "how_it_was_run": "as §1"}, "[3]": {"assay": "Drug extrusion in human CD3 positive cells assessed as change in mean fluorescence intensity at 5 x 10^-8 M preincubated for 20 mins followed by growth in photosensitizer-free media for 30 mins by flow cytometric analysis relative to control", "format": "cell-based", "settings": "0.5 h, 0.05 µM"}, "[4]": {"assay": "Drug extrusion in human CD4 positive cells assessed as change in mean fluorescence intensity at 5 x 10^-8 M preincubated for 20 mins followed by growth in photosensitizer-free media for 30 mins by flow cytometric analysis relative to control", "format": "cell-based", "settings": "0.5 h, 0.05 µM"}, "[5]": {"assay": "Drug extrusion in human CD8 positive cells assessed as change in mean fluorescence intensity at 5 x 10^-8 M preincubated for 20 mins followed by growth in photosensitizer-free media for 30 mins by flow cytometric analysis relative to control", "format": "cell-based", "settings": "0.5 h, 0.05 µM"}, "[6]": {"assay": "Drug extrusion in SEB-stimulated human CD25 positive cells assessed as change in mean fluorescence intensity at 5 x 10^-8 M preincubated for 20 mins followed by growth in photosensitizer-free media for 30 mins by flow cytometric analysis relative to control", "settings": "0.5 h, 0.05 µM"}, "[7]": {"assay": "Drug extrusion in SEB-stimulated human CD25 negative cells assessed as change in mean fluorescence intensity at 5 x 10^-8 M preincubated for 20 mins followed by growth in photosensitizer-free media for 30 mins by flow cytometric analysis relative to control", "settings": "0.5 h, 0.05 µM"}, "[8]": {"assay": "Drug uptake in SEB-stimulated human CD25 positive cells assessed as mean fluorescence intensity at 5 x 10^-8 M preincubated for 20 mins followed by growth in photosensitizer-free media for 30 mins by flow cytometric analysis relative to control", "settings": "0.5 h, 0.05 µM"}, "[9]": {"assay": "Drug uptake in SEB-stimulated human CD25 negative cells assessed as mean fluorescence intensity at 5 x 10^-8 M preincubated for 20 mins followed by growth in photosensitizer-free media for 30 mins by flow cytometric analysis relative to control", "settings": "0.5 h, 0.05 µM"}, "[10]": {"tested_on": "HuT78", "assay": "(§2) Phototoxicity in GFP expressing human HUT78 cells co-cultured with human PBMC cells assessed as cell survival at 7.5 x 10^-8 M preincubated 20 mins in photosensitizer media followed by growth in photosensitizer-free media for 30 mins measured 18 hrs after exposure to 5 J/cm2 irradiation by FACS analysis", "format": "functional", "settings": "HuT78, light or radiation study, read-out: Survival", "how_it_was_run": "(§3)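 Non-stimulated PBMCs from healthy donors (Ficoll-separated) were mixed 5:1 with GFP-transfected, sorted (>98%) HUT-78 cells. Cells took up 7.5×10^-8 M photosensitizer for 20 min, then spent 30 min in dye-free medium. They were exposed to 5 J cm^-2 light (600 nm LED) with rotation at 180 rpm. Survival was gated by FACS (GFP, CD3, CD4, CD8) 18 h later versus non-irradiated controls. Triplicate; mean ± SEM.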"}, "[11]": {"assay": "as §2, with “Phototoxicity human CD3 positive cells co-cultured with” for “Phototoxicity in”, “HUT78” for “HUT78 cells co-cultured with human PBMC”", "format": "cell-based", "settings": "read-out: Survival", "how_it_was_run": "as §3"}, "[12]": {"assay": "as §2, with “Phototoxicity human CD4 positive cells co-cultured with” for “Phototoxicity in”, “HUT78” for “HUT78 cells co-cultured with human PBMC”", "format": "cell-based", "settings": "read-out: Survival", "how_it_was_run": "as §3"}, "[13]": {"assay": "as §2, with “Phototoxicity human CD8 positive cells co-cultured with” for “Phototoxicity in”, “HUT78” for “HUT78 cells co-cultured with human PBMC”", "format": "cell-based", "settings": "read-out: Survival", "how_it_was_run": "as §3"}, "[14]": {"tested_on": "HuT78", "assay": "Phototoxicity against human HUT78 cells assessed as reduction in cell viability preincubated for 1 hr in dark at 5 x 10^-8M before exposure to 0.5 to 2 J/cm2 irradiation after 48 hrs by MTT assay", "format": "functional, cell-based", "how_it_was_run": "as §1"}, "[15]": {"tested_on": "HuT78", "assay": "Drug uptake in GFP expressing human HUT78 cells co-cultured with non-stimulated human PBMC cells assessed as change in mean fluorescence intensity at 7.5 x 10^-8 M after 20 mins followed by growth in photosensitizer-free media for 30 mins by flow cytometric analysis relative to control", "format": "cell-based", "settings": "hut78, 0.5 h, 0.075 µM"}, "[16]": {"assay": "Drug extrusion in SEB-stimulated human CD25 positive cells assessed as mean fluorescence intensity at 5 x 10^-8 M preincubated for 20 mins followed by growth in photosensitizer-free media for 30 mins by flow cytometric analysis relative to control", "settings": "0.5 h, 0.05 µM"}, "[17]": {"assay": "Drug extrusion in SEB-stimulated human CD25 negative cells assessed as mean fluorescence intensity at 5 x 10^-8 M preincubated for 20 mins followed by growth in photosensitizer-free media for 30 mins by flow cytometric analysis relative to control", "settings": "0.5 h, 0.05 µM"}, "[18]": {"tested_on": "ABCB1", "assay": "Permeability from apical to basolateral side in dog MDCK2-MDR1 cells expressing ABCB1 at 5 uM after 30 mins in presence of compound 15 by LC-MS/MS analysis", "format": "ADME, cell-based, Canis lupus familiaris, MDCK-II", "settings": "MDCK-MDR1, with compound 15 (concentration not stated), read-out: permeability", "how_it_was_run": "(§4)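 MDR1-transfected MDCKII cells (passage 16–42) were seeded at 50,000 cells cm^-2 on Transwell filters and used on day 6. Monolayers were rinsed in DPBS with 10^-2 M HEPES, pH 7.4, at 37 °C. They were preincubated 30 min in 4.3 mg/mL BSA/DPBSH with or without 5×10^-6 M P-gp inhibitor. 5 μM dye was added apically or basolaterally and samples taken after 1 h at 37 °C with nutation. Quantitation was by LC-MS/MS; P_passive is the mean of P_AB and P_BA under full inhibition. Mean ± SD.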"}, "[19]": {"tested_on": "ABCB1", "assay": "Permeability from apical to basolateral side in dog MDCK2-MDR1 cells expressing ABCB1 at 5 uM after 30 mins in absence of compound 15 by LC-MS/MS analysis", "format": "ADME, cell-based, Canis lupus familiaris, MDCK-II", "settings": "MDCK-MDR1, read-out: permeability", "how_it_was_run": "as §4"}, "[20]": {"tested_on": "ABCB1", "assay": "Permeability from basolateral to apical side in dog MDCK2-MDR1 cells expressing ABCB1 at 5 uM after 30 mins in presence of compound 15 by LC-MS/MS analysis", "format": "ADME, cell-based, Canis lupus familiaris, MDCK-II", "settings": "MDCK-MDR1, with compound 15 (concentration not stated), read-out: permeability", "how_it_was_run": "as §4"}, "[21]": {"tested_on": "ABCB1", "assay": "Permeability from basolateral to apical side in dog MDCK2-MDR1 cells expressing ABCB1 at 5 uM after 30 mins in absence of compound 15 by LC-MS/MS analysis", "format": "ADME, cell-based, Canis lupus familiaris, MDCK-II", "settings": "MDCK-MDR1, read-out: permeability", "how_it_was_run": "as §4"}, "[22]": {"tested_on": "ABCB1", "assay": "Passive permeability in dog MDCK2-MDR1 cells expressing ABCB1 at 5 uM after 30 mins in presence of compound 15 by LC-MS/MS analysis", "format": "ADME, cell-based, Canis lupus familiaris, MDCK-II", "settings": "MDCK-MDR1, with compound 15 (concentration not stated), read-out: permeability", "how_it_was_run": "as §4"}, "[23]": {"assay": "Drug uptake in human HUT78 cell mitochondria by MTG-based bright field microscopic analysis", "format": "ADME", "how_it_was_run": "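HUT-78 cells (5×10^5 in 0.5 mL medium) were incubated 15 min with 2×10^-7 M dye together with 5×10^-7 M MitoTracker Green. They were centrifuged and analysed by ImageStream imaging flow cytometry, with MTG excited at 488 nm (480–560 nm channel) and dye excited at 561 nm (642–745 nm channel). Colocalisation was given as the bright detail similarity score, mean ± SD over cells.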"}, "[24]": {"tested_on": "HuT78", "settings": "human, hut78, 0.5 h, 0.075 µM"}, "[25]": {"tested_on": "HuT78", "settings": "human, hut78, 0.5 h, 0.075 µM", "remark": "listed apart in the source"}},
  "note": "The source made the active and inactive calls. No cut-off for these calls is given here.",
  "data": [
    {"compound": "O=C(c1ccc(C2=c3cc4c5c(c3[Se]c3c2cc2c6c3CCCN6CCC2)CCC[N+]=5CCC4)s1)N1CCCCC1.[Cl-]", "values": [
      {"measurement": "Activity", "setting": "[1]", "result": "Dose-dependent effect"},
      {"measurement": "EC50", "setting": "[1]; HuT78, light or radiation study", "result": 70, "unit": "nM"},
      {"measurement": "CC50 at 48 h", "setting": "[2]", "result": 730, "unit": "nM"},
      {"measurement": "Activity", "setting": "[3]", "result": 54.6, "unit": "%"},
      {"measurement": "Activity", "setting": "[4]", "result": 59.1, "unit": "%"},
      {"measurement": "Activity", "setting": "[5]", "result": 69, "unit": "%"},
      {"measurement": "Activity", "setting": "[6]", "result": 39.9, "unit": "%"},
      {"measurement": "Activity", "setting": "[7]", "result": 59.8, "unit": "%"},
      {"measurement": "Flu intensity", "setting": "[8]", "result": 7510, "unit": "a.u."},
      {"measurement": "Flu intensity", "setting": "[9]", "result": 1450, "unit": "a.u."},
      {"measurement": "viability at 0.075 µM", "setting": "[10]", "result": 3.9, "unit": "%"},
      {"measurement": "viability at 18 h, 0.075 µM", "setting": "[11]", "result": 62.1, "unit": "%"},
      {"measurement": "viability at 18 h, 0.075 µM", "setting": "[12]", "result": 63.3, "unit": "%"},
      {"measurement": "viability at 18 h, 0.075 µM", "setting": "[13]", "result": 78, "unit": "%"},
      {"measurement": "Activity", "setting": "[14]", "result": "Active"},
      {"measurement": "Activity", "setting": "[15]", "result": 55.7, "unit": "%"},
      {"measurement": "Flu intensity", "setting": "[16]", "result": 4500, "unit": "a.u."},
      {"measurement": "Flu intensity", "setting": "[17]", "result": 580, "unit": "a.u."},
      {"measurement": "Papp A→B at 0.5 h, 5 µM", "setting": "[18]", "result": 0.024, "unit": "×10⁻⁶ cm/s"},
      {"measurement": "Papp A→B at 0.5 h, 5 µM", "setting": "[19]", "result": 0.21, "unit": "×10⁻⁶ cm/s"},
      {"measurement": "Papp B→A at 0.5 h, 5 µM", "setting": "[20]", "result": 0.48, "unit": "×10⁻⁶ cm/s"},
      {"measurement": "Papp B→A at 0.5 h, 5 µM", "setting": "[21]", "result": 7.8, "unit": "×10⁻⁶ cm/s"},
      {"measurement": "Papp at 0.5 h, 5 µM", "setting": "[22]", "result": 0.2, "unit": "×10⁻⁶ cm/s"},
      {"measurement": "Drug uptake", "setting": "[23]", "result": "Active"},
      {"measurement": "Flu intensity", "setting": "[24]", "result": 6800, "unit": "a.u."},
      {"measurement": "Flu intensity", "setting": "[25]", "result": 4500, "unit": "a.u."}
    ]}
  ]
}
